# Experimental data from ChEMBL document CHEMBL1136772, “Thyroid receptor ligands. 1. Agonist ligands selective for the thyroid receptor beta1” (J Med Chem, 2003).
# What was measured:
# Format in all cases: functional
# Rattus norvegicus [1] = assay: Effect upon subcutaneous administration on the heart rate in rat was determined
# Summary of the method: (§1)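 Cholesterol-fed male Sprague-Dawley rats (1.5% cholesterol, 0.5% cholic acid, 2 weeks) dosed s.c. once daily for 7 days, vehicle 10% m-pyrol/5% ethanol/5% cremaphor/80% water, n = 6/dose, 1.54–9240 nmol/kg/day. Heart rate recorded by lead II ECG under 30 mg/kg pentobarbital. ED15 = dose raising heart rate 15% over vehicle; ratio taken against cholesterol ED50 (50% suppression from vehicle).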
# Rattus norvegicus [2] = assay: Effect upon subcutaneous administration on TSH suppression in rat was determined
# Summary of the method: (§2)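 Male Sprague-Dawley rats on chow with 1.5% cholesterol and 0.5% cholic acid for 2 weeks, then s.c. once daily for 7 days (vehicle 10% m-pyrol, 5% ethanol, 5% cremaphor, 80% water; n = 6/dose), doses 1.54–9240 nmol/kg/day. Plasma TSH measured by rat RIA and cholesterol by clinical analyzer in aortic blood after pentobarbital. ED50 = dose giving 50% suppression from vehicle, in nmol/kg/day.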
# Rattus norvegicus [3] = assay: Effect upon subcutaneous administration on cholesterol in rat was determined; summary of the method: as §2
# Rattus norvegicus [4] = organism: Rattus norvegicus; assay: Ratio of ED15HR to that of ED50chol was determined; summary of the method: as §1
# Rattus norvegicus [5] = organism: Rattus norvegicus; assay: Ratio of ED50TSH to that of ED50chol was determined; summary of the method: as §2
Compound,ED15 (Rattus norvegicus [1]) [nM/day/kg],ED50 (Rattus norvegicus [2]) [nM/day/kg],ED50 (Rattus norvegicus [3]) [nM/day/kg],HR/chol (Rattus norvegicus [4]),TSH/chol (Rattus norvegicus [5])
CC(C)c1cc(Oc2c(Br)cc(CC(=O)O)cc2Br)ccc1O,926,<46.2,95.4,9.7,<0.5
CC(C)c1cc(Oc2c(Cl)cc(CC(=O)O)cc2Cl)ccc1O,1077,38,82,13.1,0.4
N[C@H](Cc1cc(I)c(Oc2ccc(O)c(I)c2)c(I)c1)C(=O)O [DETROTHYRONINE],14,7,20,0.7,0.3
